Experimental findings from ChEMBL document CHEMBL4715757, “Studies on the inhibition of sphingosine-1-phosphate lyase by stabilized reaction intermediates and stereodefined azido phosphates” (Eur J Med Chem, 2016) are described below.

The nature of test [1]: Inhibition of recombinant full-length wild type Symbiobacterium thermophilum S1PL using RBM13 as fluorogenic substrate incubated for 1 hr. The method, boiled down: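 StS1PL, expressed and purified in-house, used at 25 µg/mL final. Buffer: 1 mM potassium phosphate pH 7.2 with 100 mM NaCl, 1 mM EDTA, 1 mM DTT and 10 µM PLP. RBM13 at 125 µM final; 37 °C for 1 h. Stopped with MeOH, then glycine-NaOH pH 10.6 for 20 min at 37 °C. Umbelliferone read at ex/em 355/460 nm against a calibration curve. IC50 fitted from % activity vs log[I].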

In test [2] the target is T1, Sphingosine-1-phosphate lyase 1 (Homo sapiens, UniProt O95470).
T1 sequence (O95470 whole entry): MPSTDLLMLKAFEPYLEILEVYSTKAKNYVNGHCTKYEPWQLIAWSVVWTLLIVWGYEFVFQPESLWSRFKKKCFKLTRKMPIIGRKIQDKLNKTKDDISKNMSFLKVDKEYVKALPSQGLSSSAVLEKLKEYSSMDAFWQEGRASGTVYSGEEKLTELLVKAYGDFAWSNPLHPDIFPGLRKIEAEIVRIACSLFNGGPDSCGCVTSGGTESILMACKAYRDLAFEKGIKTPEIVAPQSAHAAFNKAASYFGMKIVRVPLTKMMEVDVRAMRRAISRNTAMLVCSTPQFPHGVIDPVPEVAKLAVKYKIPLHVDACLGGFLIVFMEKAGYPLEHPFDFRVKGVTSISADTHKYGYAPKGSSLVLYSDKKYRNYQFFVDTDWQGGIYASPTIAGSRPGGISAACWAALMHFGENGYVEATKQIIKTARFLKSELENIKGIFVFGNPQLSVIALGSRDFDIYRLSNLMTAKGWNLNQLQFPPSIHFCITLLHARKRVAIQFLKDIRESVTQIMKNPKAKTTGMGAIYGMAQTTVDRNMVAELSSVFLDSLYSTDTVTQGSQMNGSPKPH
In words: Inhibition of recombinant human S1PL using RBM13 as fluorogenic substrate incubated for 1 hr. The method, boiled down:
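Recombinant hS1PL at 3 µg/mL final in 100 mM HEPES pH 7.4 with 0.1 mM EDTA, 0.05% Triton X-100, 0.01% Pluronic F127 and 100 µM PLP. RBM13 at 125 µM final; 37 °C for 1 h. MeOH stop, then glycine-NaOH pH 10.6 for 20 min at 37 °C. Umbelliferone fluorescence at 355/460 nm, calibration curve. IC50 from % activity vs log[I].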

Test [3] has as its target T1, Sphingosine-1-phosphate lyase 1. In words: Competitive inhibition of human S1PL using varying levels of RBM13 as substrate by Lineweaver-Burk plot analysis.
Test [4] concerns the target T2, Sphingosine-1-phosphate lyase 1 (Mus musculus, UniProt Q8R0X7).
T2 sequence (Q8R0X7 whole entry): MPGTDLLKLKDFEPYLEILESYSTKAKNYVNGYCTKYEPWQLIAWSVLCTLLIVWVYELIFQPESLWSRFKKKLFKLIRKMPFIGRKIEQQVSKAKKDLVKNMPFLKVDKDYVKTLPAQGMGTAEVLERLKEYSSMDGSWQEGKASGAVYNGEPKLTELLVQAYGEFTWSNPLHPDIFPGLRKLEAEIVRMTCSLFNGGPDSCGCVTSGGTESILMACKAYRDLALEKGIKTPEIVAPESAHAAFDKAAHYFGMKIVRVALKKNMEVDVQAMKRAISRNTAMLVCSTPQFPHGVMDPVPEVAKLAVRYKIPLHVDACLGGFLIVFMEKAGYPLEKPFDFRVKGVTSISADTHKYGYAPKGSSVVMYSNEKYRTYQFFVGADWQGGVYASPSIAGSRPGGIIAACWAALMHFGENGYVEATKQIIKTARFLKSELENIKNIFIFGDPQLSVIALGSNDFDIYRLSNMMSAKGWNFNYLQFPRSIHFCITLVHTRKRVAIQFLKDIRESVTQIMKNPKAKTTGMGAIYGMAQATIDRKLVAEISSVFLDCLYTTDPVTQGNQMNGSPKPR
Briefly: Inhibition of mouse liver microsomal S1PL using S1P as substrate incubated for 20 mins by ESI-LC/MS analysis. Format: microsomes, Microsome. On the technique in general: Liver microsomes are vesicles of endoplasmic reticulum, rich in cytochrome P450 enzymes.

The target in test [5] is T3, Sphingosine-1-phosphate lyase 1 (Homo sapiens) (UniProt O95470).
T3 sequence (whole entry): T1 sequence (O95470 whole entry)
Briefly: Inhibition of recombinant human S1PL at 250 uM using RBM13 as fluorogenic substrate incubated for 1 hr relative to control.

The subject of test [6] is Symbiobacterium thermophilum. Briefly: Inhibition of recombinant full-length wild type Symbiobacterium thermophilum S1PL at 250 uM using RBM13 as fluorogenic substrate incubated for 1 hr relative to control.

Usually IC50 stands for the concentration needed to halve the response being measured. As a reminder, the Ki is a dissociation constant, usually derived from enzyme kinetics or from competition with a known ligand. In the case of `CCCCCCCCCCCCCCC[C@@H](O)[C@@H](COP(=O)(O)O)N=[N+]=[N-]`, the values for the IC50 in test [1] and in test [2] were 24.3 µM and 28.3 µM, respectively. Moreover, the affinity in test [3] corresponds to a Ki of 36.7 µM.
With `CCCCCCCCCCCCC/C=C/[C@@H](O)[C@H](COP(=O)(O)O)NCc1c(COP(=O)(O)O)cnc(C)c1O`, the figures for the IC50 in test [1] and in test [2] were 53.4 µM and 89 µM, respectively.
The like results for `CCCCCCCCCCCCCCC[C@@H](O)[C@H](COP(=O)(O)O)NCc1c(COP(=O)(O)O)cnc(C)c1O` were, in that order, 47 µM and 81.1 µM.
Turning to `CCCCCCCCc1ccc(CCC(N)(CO)CO)cc1` [FINGOLIMOD], 52.4 µM corresponded to half-maximal inhibition in test [4] (IC50).
On to `CCCCCCCCCCCCC/C=C/[C@H](O)[C@@H](COP(=O)(O)O)N=[N+]=[N-]`, for which the IC50 amounted to 13.8 µM in test [1] and 5.2 µM in test [2]. In test [3], this molecule came in with a Ki of 5.6 µM.
The like results for `CCCCCCCCCCCCCCC[C@H](O)[C@@H](COP(=O)(O)O)N=[N+]=[N-]` were, in that order, 25.7 µM, 10.8 µM and 6.3 µM.
As to `CCCCCCCCCCCCC/C=C/[C@@H](O)[C@H](COP(=O)(O)O)N=[N+]=[N-]`, the half-maximal inhibitory concentration (IC50) in test [1] is 12.9 µM; in test [2] it was 10.1 µM. Besides, in test [3], the inhibition constant Ki is 9.1 µM.
Take `CCCCCCCCCCCCCCC[C@H](O)[C@H](COP(=O)(O)O)N=[N+]=[N-]`: the IC50 in test [1] stood at 27.2 µM; in test [2] it was 21.8 µM. The molecule also registered a Ki in test [3] of 16.4 µM.
For the molecule `CCCCCCCCCCCCC/C=C/[C@@H](O)[C@@H](COP(=O)(O)O)N=[N+]=[N-]`, the values for the IC50 in test [1] and in test [2] were 11.7 µM and 22.9 µM, respectively. In test [3], this molecule returned an inhibition constant (Ki) of 17.5 µM.
In general, inhibition refers to the drop in the measured response relative to a control, in per cent. In the case of `Cc1ncc(COP(=O)(O)O)c(CNCCOP(=O)(O)O)c1O`, the inhibition in test [5] and in test [6] was 20% in each case.
Consider `CCCCCCCCCCCCCCC[C@@H](O)[C@H](COP(=O)(O)O)N=[N+]=[N-]`, for which the 50% inhibitory concentration (IC50) amounted to 25 µM in test [1] and 25.7 µM in test [2]. In addition, the Ki in test [3] was determined as 19 µM.
Regarding `CCCCCCCCCCCCC/C=C/[C@H](O)[C@H](COP(=O)(O)O)N=[N+]=[N-]`, the 50% inhibitory concentration (IC50) in test [1] amounted to 16 µM; in test [2] it was 28.8 µM. The molecule also returned a Ki in test [3] of 20.4 µM.
